Measured values reported in ChEMBL document CHEMBL4414587 (J Med Chem, 2019).

Columns and labels:
[1] = target: T1, 5-hydroxytryptamine receptor 1A (Homo sapiens) (UniProt P08908); experiment: Agonist activity at 5-HT1A receptor (unknown origin) assessed as stimulation of [35S]GTPgammaS binding relative to control; assay type: functional
T1 sequence (whole entry): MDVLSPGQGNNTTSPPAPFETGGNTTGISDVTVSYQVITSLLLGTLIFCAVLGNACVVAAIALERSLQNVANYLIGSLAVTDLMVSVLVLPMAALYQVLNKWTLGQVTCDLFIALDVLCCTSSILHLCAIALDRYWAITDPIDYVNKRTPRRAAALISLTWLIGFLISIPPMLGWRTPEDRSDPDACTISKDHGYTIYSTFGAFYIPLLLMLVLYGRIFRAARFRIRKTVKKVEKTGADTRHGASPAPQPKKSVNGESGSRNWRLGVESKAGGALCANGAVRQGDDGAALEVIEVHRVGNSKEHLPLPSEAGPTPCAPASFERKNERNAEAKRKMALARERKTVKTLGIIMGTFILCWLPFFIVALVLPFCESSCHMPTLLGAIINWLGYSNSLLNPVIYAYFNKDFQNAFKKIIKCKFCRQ

[2] = Metabolic stability in rat liver microsomes assessed as parent compound remaining at 10 uM measured after 60 mins in presence of NADPH regenerating system by LC/MS/MS analysis; assay type: ADME, Microsome; settings: read-out: Stability
Procedure, shortened: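 Compound at 10 μM final was incubated with rat liver microsomes at 0.5 mg/mL in 100 mM potassium phosphate, pH 7.4, with an NADPH regenerating system. Buprenorphine served as positive control. Parent disappearance was followed by LC/MS/MS, and percent remaining was reported at 60 min. Reactions were run in triplicate.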

[3] = Cmax in Long-Evans rat brain at 10 mg/kg, po measured up to 24 hrs by LC/MS/MS analysis; assay type: ADME, organism-based; design: dose 10 mg/kg, route oral; settings: in vivo
[4] = Tmax in Long-Evans rat plasma at 10 mg/kg, po measured up to 24 hrs by LC/MS/MS analysis; assay type: ADME, organism-based
[5] = Tmax in Long-Evans rat brain at 10 mg/kg, po measured up to 24 hrs by LC/MS/MS analysis; assay type: ADME, organism-based
[6] = AUC (0 to t) in Long-Evans rat brain at 10 mg/kg, po measured up to 24 hrs by LC/MS/MS analysis; assay type: ADME, organism-based; settings: in vivo
[7] = target: T2, D(3) dopamine receptor (Homo sapiens, UniProt P35462); experiment: Agonist activity at human D3 receptor expressed in CHO cells assessed as stimulation of quinpirole-induced mitogenesis relative to control; assay type: cell-based; design: concentration or dose not given beside the values
[8] = AUC (0 to t) in Long-Evans rat plasma at 10 mg/kg, po measured up to 24 hrs by LC/MS/MS analysis; assay type: ADME, organism-based; design: time < 24 hr, dose 10 mg/kg, route oral
[9] = species: Homo sapiens; experiment: Selectivity ratio of Ki for displacement of [3H]N-methylspiperone from human D2L receptor expressed in HEK293 cell membranes to Ki for displacement of [3H]N-methylspiperone from human D3 receptor expressed in HEK293 cell membranes
[10] = target: T2, D(3) dopamine receptor; experiment: Agonist activity at human D3 receptor expressed in CHO cells assessed as stimulation of quinpirole-induced mitogenesis; assay type: cell-based
[11] = target: T3, 5-hydroxytryptamine receptor 2C (Homo sapiens, UniProt P28335); experiment: Displacement of [125I] DOI from 5HT2C receptor (unknown origin)
T3 sequence (P28335 whole entry): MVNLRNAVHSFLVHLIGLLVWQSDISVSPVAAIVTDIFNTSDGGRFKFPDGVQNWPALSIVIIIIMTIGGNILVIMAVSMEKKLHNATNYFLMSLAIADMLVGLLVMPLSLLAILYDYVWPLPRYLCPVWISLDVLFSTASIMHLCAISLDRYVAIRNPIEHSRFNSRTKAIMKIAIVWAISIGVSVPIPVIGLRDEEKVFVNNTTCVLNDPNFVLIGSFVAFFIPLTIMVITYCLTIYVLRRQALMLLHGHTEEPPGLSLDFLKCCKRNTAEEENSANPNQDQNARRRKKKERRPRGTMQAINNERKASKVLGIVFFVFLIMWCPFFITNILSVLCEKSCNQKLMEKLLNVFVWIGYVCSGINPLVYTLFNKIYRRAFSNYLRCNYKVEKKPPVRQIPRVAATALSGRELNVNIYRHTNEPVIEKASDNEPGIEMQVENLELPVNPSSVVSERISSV

[12] = target: D(2) dopamine receptor (Homo sapiens, UniProt P14416); experiment: Displacement of [3H]N-methylspiperone from human D2L receptor expressed in HEK293 cell membranes measured after 60 mins by scintillation counting method
Procedure, shortened: (§1)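 Membranes from HEK293 cells stably expressing human D2L or D3 were used at 20 μg protein/well in EBSS buffer, pH 7.4, with 0.4 nM [3H]N-methylspiperone. Compounds were run as 10 half-log dilutions in triplicate for 1 h at rt, with nonspecific binding defined by 10 μM (+)-butaclamol. Reactions were filtered onto GF/B and counted by scintillation.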

[13] = target: T2, D(3) dopamine receptor; experiment: Displacement of [3H]N-methylspiperone from human D3 receptor expressed in HEK293 cell membranes measured after 60 mins by scintillation counting method; procedure, shortened: as §1
[14] = Cmax in Long-Evans rat plasma at 10 mg/kg, po measured up to 24 hrs by LC/MS/MS analysis; assay type: ADME, organism-based; design: dose 10 mg/kg, route oral

T2 sequence (P35462 whole entry): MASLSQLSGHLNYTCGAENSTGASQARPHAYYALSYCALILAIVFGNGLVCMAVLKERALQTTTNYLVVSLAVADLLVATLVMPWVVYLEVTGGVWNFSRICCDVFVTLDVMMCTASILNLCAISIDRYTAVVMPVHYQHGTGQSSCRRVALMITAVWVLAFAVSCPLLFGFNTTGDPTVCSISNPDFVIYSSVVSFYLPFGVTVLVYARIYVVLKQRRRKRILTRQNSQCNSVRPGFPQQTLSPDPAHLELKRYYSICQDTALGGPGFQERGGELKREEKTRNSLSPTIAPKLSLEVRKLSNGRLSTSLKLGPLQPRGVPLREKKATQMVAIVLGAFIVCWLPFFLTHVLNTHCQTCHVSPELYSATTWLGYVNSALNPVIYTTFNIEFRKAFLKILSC
Chain of D(2) dopamine receptor (P14416 whole entry): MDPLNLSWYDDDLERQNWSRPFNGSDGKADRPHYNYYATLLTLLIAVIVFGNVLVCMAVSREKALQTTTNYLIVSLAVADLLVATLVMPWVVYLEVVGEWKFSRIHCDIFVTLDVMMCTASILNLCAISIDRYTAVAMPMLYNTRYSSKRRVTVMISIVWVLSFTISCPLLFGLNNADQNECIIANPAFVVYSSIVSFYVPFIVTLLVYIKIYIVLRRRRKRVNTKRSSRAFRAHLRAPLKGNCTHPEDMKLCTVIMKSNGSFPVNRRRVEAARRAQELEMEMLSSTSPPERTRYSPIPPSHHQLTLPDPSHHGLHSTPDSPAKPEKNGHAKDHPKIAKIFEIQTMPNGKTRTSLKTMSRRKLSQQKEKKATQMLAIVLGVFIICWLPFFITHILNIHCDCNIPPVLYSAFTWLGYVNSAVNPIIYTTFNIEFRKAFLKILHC

Row | Structure (SMILES) | remaining at 1 h, 10 µM [2] [%] | Activity [7] [%] | Ratio Ki [9] | other results
1 | CCc1cccc(N2CCN(C[C@@H](O)CCNC(=O)c3cc4ccccc4[nH]3)CC2)c1Cl | 57 to 86 | – | – | Activity [1]: 69%; Cmax [3]: 2670 to 3670 pmol/g; Tmax [4]: 2 h; Tmax [5]: 2 h; AUCt [6]: 16665 pmol·h/g
2 | CCc1cccc(N2CCN(CC(F)CCNC(=O)c3cc4ccccc4o3)CC2)c1Cl (stereo not drawn) | 34 | 15.5 | 134 | EC50 [10]: > 7.5 µM; Activity [1]: 43%
3 | CCc1cccc(N2CCN(CC(O)CCNC(=O)c3cc4ccccc4[nH]3)CC2)c1Cl (racemic) | 57 to 86 | – | – | –
4 | CCc1cc(Cl)c(OC)c(N2CCN(CC(O)CCNC(=O)c3ccc4c(c3)OCO4)CC2)c1 (stereo not drawn) | – | – | 15 | –
5 | CCc1cccc(N2CCN(C[C@@H](F)CCNC(=O)c3cc4ccccc4[nH]3)CC2)c1Cl | 57 to 70 | – | 1060 | –
6 | CCc1cccc(N2CCN(C[C@H](F)CCNC(=O)c3cc4ccccc4[nH]3)CC2)c1Cl | 57 to 70 | – | 215 | –
7 | CCc1cccc(N2CCN(CC(F)CCNC(=O)c3cc4ccccc4[nH]3)CC2)c1Cl (racemic) | 38 | 5.4 | 327 | EC50 [10]: > 6.8 µM
8 | CCc1cc2c(cc1N1CCN(CC(O)CCNC(=O)c3cc4ccccc4o3)CC1)OCO2 (stereo not drawn) | – | – | 61 | –
9 | CCc1cccc(N2CCN(CC(O)CCNC(=O)c3ccc4c(c3)OCO4)CC2)c1Cl (stereo not drawn) | – | – | 140 | Ki [12]: 0.424 µM; Ki [13]: 0.00302 µM
10 | CCc1cccc(N2CCN(C[C@H](O)CCNC(=O)c3cc4ccccc4[nH]3)CC2)c1Cl | 57 to 86 | – | – | Activity [1]: 74%; Cmax [14]: 291 to 306 nM; Cmax [3]: 3850 pmol/g; Tmax [4]: 2 h; Tmax [5]: 2 h; AUCt [6]: 21600 pmol·h/g
11 | CCc1cc(Cl)c(OC)c(N2CCN(CC(F)CCNC(=O)c3cc4ccccc4o3)CC2)c1 (stereo not drawn) | 12 | 5.1 | 108 | EC50 [10]: > 4 µM

Further lines, with some results ahead:

Row | remaining at 1 h, 10 µM [2] [%] | Activity [7] [%] | Structure (SMILES) | Ratio Ki [9] | other results
12 | 57 to 86 | 17.7 | CCc1cc(Cl)c(OC)c(N2CCN(C[C@H](O)CCNC(=O)c3cc4ccccc4[nH]3)CC2)c1 | – | Cmax [3]: 1796.6 pmol/g; Tmax [5]: 4 h; AUC(0-t) at 24 h [8]: 2.2 µM·h; AUCt [6]: 8412 pmol·h/g
13 | 57 to 86 | 17 | CCc1cc(Cl)c(OC)c(N2CCN(C[C@@H](O)CCNC(=O)c3cc4ccccc4[nH]3)CC2)c1 | – | Cmax [3]: 959.9 pmol/g; Tmax [5]: 4 h; AUC(0-t) at 24 h [8]: 1.07 µM·h; AUCt [6]: 4360 pmol·h/g
14 | 57 to 86 | – | CCc1cc(Cl)c(OC)c(N2CCN(CC(O)CCNC(=O)c3cc4ccccc4[nH]3)CC2)c1 (racemic) | – | –
15 | 57 to 70 | – | CCc1cc(Cl)c(OC)c(N2CCN(C[C@@H](F)CCNC(=O)c3cc4ccccc4[nH]3)CC2)c1 | 535 | –
16 | 75 | 2.7 | CCc1cc(Cl)c(OC)c(N2CCN(CC(F)CCNC(=O)c3cc4ccccc4[nH]3)CC2)c1 (racemic) | 746 | EC50 [10]: > 5.4 µM; Ki [11]: > 8.9 µM
17 | 57 to 70 | – | CCc1cc(Cl)c(OC)c(N2CCN(C[C@H](F)CCNC(=O)c3cc4ccccc4[nH]3)CC2)c1 | 1650 | –
